Data as given in ChEMBL document CHEMBL1156120, “18F stilbenes and styrylpyridines for PET imaging of A beta plaques in Alzheimer's disease: a miniperspective” (J Med Chem, 2010).

Molecular target: Amyloid-beta precursor protein (Homo sapiens, UniProt P05067)
Experiment: Binding affinity to Beta amyloid aggregates in Alzheimer's disease patient brain by competitive binding assay
Settings: not given
In short: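 Competition binding against ¹⁸F-AV-45 (0.04–0.06 nM, diluted in PBS) in postmortem AD brain homogenate (20–25 µg per assay). Competitors were serially diluted 10⁻⁵–10⁻¹⁰ M in PBS with 0.1% bovine serum albumin, in a final volume of 0.5 mL. Inhibition constant (Ki) derived from displacement.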

Sequence of Amyloid-beta precursor protein (P05067 whole entry): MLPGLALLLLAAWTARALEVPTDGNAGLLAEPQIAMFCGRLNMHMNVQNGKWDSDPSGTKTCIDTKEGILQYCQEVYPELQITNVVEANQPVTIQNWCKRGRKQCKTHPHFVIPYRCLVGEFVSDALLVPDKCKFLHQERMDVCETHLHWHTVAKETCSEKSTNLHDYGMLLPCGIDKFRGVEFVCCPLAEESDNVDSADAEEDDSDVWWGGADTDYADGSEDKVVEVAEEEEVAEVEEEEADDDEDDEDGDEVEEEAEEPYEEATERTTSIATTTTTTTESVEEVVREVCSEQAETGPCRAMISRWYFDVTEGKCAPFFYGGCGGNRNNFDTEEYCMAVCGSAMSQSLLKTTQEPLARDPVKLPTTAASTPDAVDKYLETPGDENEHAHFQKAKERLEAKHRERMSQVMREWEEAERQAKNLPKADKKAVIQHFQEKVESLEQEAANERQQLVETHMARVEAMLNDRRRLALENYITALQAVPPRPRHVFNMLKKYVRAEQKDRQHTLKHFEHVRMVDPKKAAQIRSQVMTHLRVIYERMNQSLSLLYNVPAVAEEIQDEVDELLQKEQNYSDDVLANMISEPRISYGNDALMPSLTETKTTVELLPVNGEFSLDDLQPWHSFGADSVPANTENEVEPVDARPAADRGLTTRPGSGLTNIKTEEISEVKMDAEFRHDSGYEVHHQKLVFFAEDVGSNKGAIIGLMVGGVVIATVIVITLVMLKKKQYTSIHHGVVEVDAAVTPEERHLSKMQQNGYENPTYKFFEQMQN

Going from CN(C)c1ccc(/C=C/c2ccc(F)cc2)cc1 to CN(C)c1ccc(/C=C/c2ccc(I)cc2)cc1, the Ki falls from 22 nM to 2 nM (11-fold).

First: CN(C)c1ccc(/C=C/c2cccc(I)c2)cc1
Second: Oc1ccc(/C=C/c2cccc(I)c2)cc1
The Ki of the first is 7.1-fold lower: 4.5 nM for the first, 32 nM for the second.

First: CNc1ccc(/C=C/c2ccc(OCCOCCOCCOCCOCCOCCOCCOCCOCCF)cc2)cc1
Second: CNc1ccc(/C=C/c2ccc(OCCOCCOCCOCCOCCOCCOCCOCCOCCOCCF)cc2)cc1
The Ki of the first is 1.5-fold higher: 18.5 nM for the first, 12.2 nM for the second. The second binds more tightly here.

First: CNc1ccc(-c2nc3ccc(O)cc3s2)cc1F [FLUTEMETAMOL]
Second: CNc1ccc(-c2nc3ccc(O)cc3s2)cn1
The Ki of the first is 2.3-fold lower: 0.74 nM for the first, 1.7 nM for the second. The first binds more tightly here.

Going from CNc1ccc(/C=C/c2ccc(OCC(CO)CF)cc2)cc1 (centres undefined) to CNc1ccc(/C=C/c2ccc(OCCOCCOCCOCCOCCOCCF)cc2)cc1, the Ki rises from 5 nM to 7.5 nM (1.5-fold). The first binds more tightly here.

Compared with COc1ccc(/C=C/c2cccc(I)c2)cc1, CN(C)c1ccc(/C=C/c2ccccc2I)cc1 is 2.9-fold lower in Ki: 22 nM for the first, 7.7 nM for the second.

Going from CNc1ccc(/C=C/c2ccc(OCCOCCOCC[18F])nc2)cc1 [FLORBETAPIR F 18] to CNc1ccc(/C=C/c2ccc(OCCOCCOCCOCCOCCOCCOCCF)cc2)cc1, the Ki rises from 2.87 nM to 8.2 nM (2.9-fold). The first binds more tightly here.

Compared with CNc1ccc(/C=C/c2ccc(OCCOCCOCCOCCOCCOCCOCCOCCF)cc2)cc1, CN(C)c1ccc(/C=C/c2nc3ccccc3s2)cc1 is 3.9-fold lower in Ki: 9 nM for the first, 2.3 nM for the second. The second binds more tightly here.

Going from O=C(O)c1cc(/N=N/c2ccc(-c3ccc(/N=N/c4ccc(O)c(C(=O)O)c4)cc3)cc2)ccc1O [CHRYSAMINE G] to CC(=C(C#N)C#N)c1ccc2cc(N(C)CCF)ccc2c1, the Ki falls from greater than 1000 nM to 172 nM. The second binds more tightly here.

Tested on: not listed separately
Experiment: Partition coefficient, log P at pH 7.4
Format: physicochemical
Settings: octanol/water

CNc1ccc(/C=C/c2ccc(OCC(CO)C[18F])cc2)cc1 (centres undefined) gave a logD of 2.95.
